The values below come from ChEMBL document CHEMBL3232834, “Synthesis of novel building blocks of benzosuberone bearing coumarin moieties and their evaluation as potential anticancer agents” (Eur J Med Chem, 2014).

One test has as its system MDA-MB-231. Nature of the test: In vitro cytotoxicity against human MDA-MB-231 cells assessed as growth inhibition by MTT assay. It is filed as functional, cell-based. The gist of the method: (§1)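 Human tumour lines A549 (alveolar adenocarcinoma), HeLa (cervical), MDA-MB-231 and MCF7 (breast adenocarcinoma), plus normal embryonic kidney HEK293, all ATCC-sourced, grown in 96-well plates. Growth inhibition read as cell-mediated reduction of tetrazolium salt (MTT) to formazan, with doxorubicin as standard. IC50 (µM) calculated from absorbance dose-response curves.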
For orientation: Tetrazolium dyes change colour on reduction, which living cells bring about.

The next test concerns MCF7. Nature of the test: In vitro cytotoxicity against human MCF7 cells assessed as growth inhibition by MTT assay. It is filed as functional, cell-based. A digest of the protocol:
as §1

A further test concerns HEK293. Nature of the test: In vitro cytotoxicity against HEK293 cells assessed as growth inhibition by MTT assay. It is filed as cell-based. Particulars: Homo sapiens. The gist of the method:
as §1

In another test the test system is A549. The test is described as follows: In vitro cytotoxicity against human A549 cells assessed as growth inhibition by MTT assay. It is filed as functional, cell-based. The gist of the method:
as §1

Another test relates to HeLa. Nature of the test: In vitro cytotoxicity against human HeLa cells assessed as growth inhibition by MTT assay. It is filed as functional, cell-based. A digest of the protocol: as §1

As a reminder, the IC50 is the concentration at which inhibition is half-maximal. For `COc1cc2c(cc1OC)-c1c(c(=O)oc3ccccc13)CCC2`, the IC50 in the test with MDA-MB-231 was 4.87 µM; with MCF7, above 200 µM; in the test on HEK293, above 200 µM; in the test with A549 it was above 200 µM; in the test with HeLa, 6.72 µM.
For the molecule `Cc1cc2c(cc1C)-c1c(c(=O)oc3ccc(Cl)cc13)CCC2`, the IC50 was 13.3 µM in the test on MDA-MB-231; 15.8 µM with MCF7; above 200 µM in the test with HEK293; 10.8 µM in the test on A549; 12.7 µM in the test on HeLa.
In the case of `O=c1oc2ccccc2c2c1CCCc1ccccc1-2`, the IC50 was 16.8 µM with MDA-MB-231; 9.63 µM with MCF7; above 200 µM in the test with HEK293; 3.35 µM in the test with A549; 14.1 µM in the test with HeLa.
With `COc1cccc2c1C(=O)c1c(O)c3c(c(O)c1C2=O)C[C@@](O)(C(=O)CO)C[C@@H]3O[C@H]1C[C@H](N)[C@H](O)[C@H](C)O1` [DOXORUBICIN], the IC50 in the test on HEK293 is above 200 µM.
